Platelet DG rel – platelet dense granule release activity; human platelet-rich plasma, SFLLRN dense granule ATP release, luminescence; inhibition, %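 (compounds screened at 7.5 µM in platelet-rich plasma)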; actives 0.22% (n = 300,000); AID 1663;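 active = mean replicate score, as percent of positive control, at or above 50; inconclusive = mean below 50 but at least one replicate at or above 50; inactive = mean and every replicate below 50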
Runt-CBFb FRET – inhibitors of human RUNX1 Runt domain binding to CBFb; Q01196+Q13951; Cerulean-Runt/Venus-CBFb FRET ratio 530/480, 1 h; inhibition, % at 20 µM; actives 0.46% (n = 220,000); AID 1496;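 active = inhibition over about 50% at 20 µM in the single-dose screen, limit read from the data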
Target sequence (Q01196 whole entry, looked up, the tested form may be a part): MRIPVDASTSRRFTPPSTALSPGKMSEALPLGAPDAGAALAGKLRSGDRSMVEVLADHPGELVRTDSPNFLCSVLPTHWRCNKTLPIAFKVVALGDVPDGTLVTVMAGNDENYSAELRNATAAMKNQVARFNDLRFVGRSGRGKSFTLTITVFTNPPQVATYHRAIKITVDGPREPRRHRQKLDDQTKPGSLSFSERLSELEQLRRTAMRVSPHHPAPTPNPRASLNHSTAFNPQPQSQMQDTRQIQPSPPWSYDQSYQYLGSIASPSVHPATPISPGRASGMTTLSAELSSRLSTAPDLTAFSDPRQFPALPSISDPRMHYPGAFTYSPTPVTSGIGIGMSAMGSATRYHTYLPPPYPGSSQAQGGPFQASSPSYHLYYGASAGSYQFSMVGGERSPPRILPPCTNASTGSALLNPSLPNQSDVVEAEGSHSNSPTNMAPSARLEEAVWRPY
Target sequence (Q13951 whole entry, looked up, the tested form may be a part): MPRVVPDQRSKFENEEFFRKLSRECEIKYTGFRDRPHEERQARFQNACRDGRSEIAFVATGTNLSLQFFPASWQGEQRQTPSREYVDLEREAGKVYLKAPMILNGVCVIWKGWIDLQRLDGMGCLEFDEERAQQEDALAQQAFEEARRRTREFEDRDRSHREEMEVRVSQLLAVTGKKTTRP
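Reagent – Venus-CBFb binding partner, 100 nM · Assay system – Cerulean-tagged RUNX1 Runt domain (FRET donor) fusion protein · Input – 100 nM per protein · Incubation – two 1 h room-temperature incubations shielded from light · Measured by – FRET fluorescence · Medium – Tris buffer pH 7.5 with salts and BSA · Benchmarks – unlabeled CBFb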
Runt-SMMHC FRET – Runt domain-CBFb-SMMHC interaction inhibition. actives 0.74% (n = 220,000). Cerulean-Runt/Venus-CBFb-SMMHC FRET ratio 530/480, 1 h. inhibition, % at 20 µM;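 active = mean inhibition across duplicate retests at 20 µM reaching about 50%, limit read from the data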;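 note: inhibitors lower the FRET ratio by blocking Runt binding to CBFb-SMMHC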
RanGTP-Impb inh – inhibitors of RanGTP-importin-beta interaction, primary screen, biochemical, FRET, CFP-Ran, YFP-importin-beta, homogeneous; actives 1.1% (n = 300,000); cell-free CFP-Ran/YFP-importin-beta FRET ratio; AID 2216; inhibition, % (concentration not given with the values);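 active = more than half of the replicate wells show a fall in the fluorescence ratio signal beyond about 16%, limit read from the data, passing the limit was not always enough; inconclusive = exactly half of the replicate wells pass the set limit; inactive = fewer than half of replicates pass the limit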
Rce1 inhib – inhibitors of yeast Ras-converting enzyme | yeast membranes, quenched prenylated peptide cleavage fluorescence | Q03530 | calls only | AID 2563 | actives 0.27% (n = 290,000);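 active = fall in fluorescence gain of 50% or more versus controls, with final raw signal at or below 3038400; inconclusive = same 50% fall but final raw signal above 3038400; inactive = fall in fluorescence gain under 50%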
YIC FRET counter – counter-screen: alters YIC FRET probe signal; IC50, µM; shares compounds with RanGTP-Impb inh; Purified YIC probe, intramolecular FRET ratio YFP/CFP; actives 40% (n = 1,000); AID 435026;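 active = fitted half-maximal inhibitory concentration no more than tenfold above the top dose tested; inconclusive = flat fit with 30 to 70% activity, or poor fit; inactive = half-maximal concentration beyond tenfold above the top dose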
Hits are given with their value. Sampled rows, rich in hits. Any-hit rate of the full collection: about 1.8%.

Results for COC(=O)c1sccc1NC(=O)c1csc(C)c1 ?
Platelet DG rel: inactive; Runt-CBFb FRET: inactive; Runt-SMMHC FRET: inactive; RanGTP-Impb inh: 19; Rce1 inhib: inactive; YIC FRET counter: inactive

What do the screens show for `CCn1c(=O)cc(N2CCOCC2)[nH]c1=O`?
Platelet DG rel: inactive; Runt-CBFb FRET: inactive; Runt-SMMHC FRET: inactive; RanGTP-Impb inh: 24; Rce1 inhib: inactive; YIC FRET counter: inactive

How did CCOCCCNC(=S)NCCCNc1nc2cc3c(cc2cc1C#N)OCO3 do in these assays?
Platelet DG rel: inactive; Runt-CBFb FRET: inactive; Runt-SMMHC FRET: 129; RanGTP-Impb inh: 56; Rce1 inhib: inactive; YIC FRET counter: 13

What do the screens show for `CC(=O)Nc1ccc(NC(=O)C(C)OC(=O)CCCOc2ccc(Cl)c(C)c2)cc1` (stereo not given)?
Platelet DG rel: inactive; RanGTP-Impb inh: inactive; Rce1 inhib: inactive

Results for CC1=NC(Nc2nc(C)c3ccccc3n2)=NC(C)(C)C1 ?
Platelet DG rel: inactive; Runt-CBFb FRET: inactive; Runt-SMMHC FRET: inactive; RanGTP-Impb inh: 30; Rce1 inhib: inactive; YIC FRET counter: inactive

How did COc1ccc2[nH]c(=O)cc(C(=O)O)c2c1 do in these assays?
Platelet DG rel: inactive; Runt-CBFb FRET: inactive; Runt-SMMHC FRET: inactive; RanGTP-Impb inh: inactive; Rce1 inhib: inactive

Results for CN(C)c1ccc(/C=C(\NC(=O)c2ccccc2)C(=O)NCc2ccncc2)cc1 ?
Platelet DG rel: inactive; RanGTP-Impb inh: 23; Rce1 inhib: inactive; YIC FRET counter: inactive

Results for CCOC(=O)c1c(/N=C/c2ccc(C)cc2O)sc2c1CCN(C)C2 ?
Platelet DG rel: inactive; Runt-CBFb FRET: inactive; Runt-SMMHC FRET: inactive; RanGTP-Impb inh: 60; Rce1 inhib: inactive; YIC FRET counter: inactive

How did Cc1cccc(C(=O)OCC(=O)NCCCc2ccccc2)c1 do in these assays?
Platelet DG rel: inactive; Runt-CBFb FRET: inactive; Runt-SMMHC FRET: inactive; RanGTP-Impb inh: inactive; Rce1 inhib: inactive

What do the screens show for `CCOC(=O)c1cc2c(=O)n3ccccc3nc2n(C)c1=NC(=O)c1c(-c2c(F)cccc2Cl)noc1C`?
Platelet DG rel: inactive; RanGTP-Impb inh: inconclusive

What do the screens show for `CC(C)CC(=O)Nc1nnc(SCC(=O)NCc2ccc3c(c2)OCO3)s1`?
Platelet DG rel: inactive; Runt-CBFb FRET: inactive; Runt-SMMHC FRET: inactive; RanGTP-Impb inh: inactive; Rce1 inhib: inactive

How did CCn1c(=O)cc(N2CCCCC2)[nH]c1=O do in these assays?
Platelet DG rel: inactive; Runt-CBFb FRET: inactive; Runt-SMMHC FRET: inactive; RanGTP-Impb inh: 23; Rce1 inhib: inactive; YIC FRET counter: inactive

What do the screens show for `CCOCCCn1c(=N)c(C(=O)NCc2ccc3c(c2)OCO3)cc2c(=O)n3cccc(C)c3nc21`?
Platelet DG rel: inactive; Runt-CBFb FRET: 60; Runt-SMMHC FRET: 163; RanGTP-Impb inh: 29; Rce1 inhib: inactive; YIC FRET counter: 18

What do the screens show for `N#C/C(=C\c1ccc(-c2ccc(F)cc2)o1)C(=O)Nc1nc(-c2cccs2)cs1`?
Platelet DG rel: inactive; Runt-CBFb FRET: inactive; Runt-SMMHC FRET: inactive; RanGTP-Impb inh: 19; Rce1 inhib: inactive; YIC FRET counter: inactive

Results for CN(C)C=NC(=O)c1cc(C(=O)c2ccc(C(C)(C)C)cc2)c[nH]1 ?
Platelet DG rel: inactive; Runt-CBFb FRET: inactive; Runt-SMMHC FRET: inactive; RanGTP-Impb inh: 27; YIC FRET counter: inactive

Results for COc1ccccc1/C=N/Nc1cc(C)nc2ccc(C)cc12 ?
Platelet DG rel: inactive; RanGTP-Impb inh: inactive

How did O=C(Nc1ccc(S(=O)(=O)Nc2nccs2)cc1)C(F)(F)F do in these assays?
Platelet DG rel: inactive; RanGTP-Impb inh: inactive; Rce1 inhib: inactive

What do the screens show for `Cn1c(=O)c(Oc2ccc(F)cc2)c(O)c2ccccc21`?
Platelet DG rel: inactive; Runt-CBFb FRET: inactive; Runt-SMMHC FRET: inactive; RanGTP-Impb inh: inactive; Rce1 inhib: inactive

How did Cc1cc(S(=O)(=O)NC2CCCCC2)ccc1OCC(=O)NCC1CCCO1 (stereo not given) do in these assays?
Platelet DG rel: inactive; Runt-CBFb FRET: inactive; Runt-SMMHC FRET: inactive; RanGTP-Impb inh: inconclusive; Rce1 inhib: inactive

How did Cc1ccnc2nc(C(=O)Nc3ccc(S(=O)(=O)N4CCCC4)cc3)nn12 do in these assays?
Platelet DG rel: inactive; Runt-CBFb FRET: inactive; Runt-SMMHC FRET: inactive; RanGTP-Impb inh: inactive

Results for CCn1c(C(=O)Nc2ccsc2C(=O)OC)cc2sc(Cl)cc21 ?
Platelet DG rel: inactive; Runt-CBFb FRET: inactive; Runt-SMMHC FRET: inactive; RanGTP-Impb inh: 20; Rce1 inhib: inactive; YIC FRET counter: 47

How did CC(C)(C)C(=O)NC(=S)Nc1ccc(S(=O)(=O)Nc2nccs2)cc1 do in these assays?
Platelet DG rel: inactive; Runt-CBFb FRET: inactive; Runt-SMMHC FRET: inactive; RanGTP-Impb inh: 17; Rce1 inhib: inactive; YIC FRET counter: inactive

How did N#C/C(=C/c1ccc(-c2ccccc2)o1)c1nc(-c2cccs2)cs1 do in these assays?
Runt-CBFb FRET: inactive; Runt-SMMHC FRET: inactive

What do the screens show for `COc1ccc(OC)c(NC(=O)CCN2CCN(C)CC2)c1`?
Platelet DG rel: inactive; RanGTP-Impb inh: inactive; Rce1 inhib: inactive

What do the screens show for `O=C(Cc1cccs1)N/N=C/C(Cl)=C/c1ccccc1`?
Platelet DG rel: inactive; Runt-SMMHC FRET: inactive; RanGTP-Impb inh: inactive; Rce1 inhib: inactive

Results for O=C(c1ccc(F)cc1)c1cc2ccc(O)cc2oc1=O ?
Platelet DG rel: 73; RanGTP-Impb inh: 37; Rce1 inhib: inactive; YIC FRET counter: 13

Results for COc1ccc(NC(=O)c2ccc3snnc3c2)cc1 ?
Platelet DG rel: inactive; Runt-CBFb FRET: inactive; Runt-SMMHC FRET: inactive; RanGTP-Impb inh: 96; Rce1 inhib: inactive; YIC FRET counter: inactive

Results for O=C(/C=C/c1ccc[nH]1)c1ccccc1 ?
Platelet DG rel: inactive; Runt-CBFb FRET: inactive; Runt-SMMHC FRET: inactive; RanGTP-Impb inh: 23; Rce1 inhib: inactive; YIC FRET counter: 32

Results for CCN1CCc2c(sc(NC(=O)Cc3ccccc3)c2C(=O)OC)C1 ?
Platelet DG rel: inactive; RanGTP-Impb inh: 42; Rce1 inhib: inactive; YIC FRET counter: inactive

How did Oc1cccc(/C=N/Nc2cc(N3CCCC3)nc(N3CCCC3)n2)c1 do in these assays?
Platelet DG rel: inactive; Runt-CBFb FRET: inactive; Runt-SMMHC FRET: inactive; RanGTP-Impb inh: 21; Rce1 inhib: inactive; YIC FRET counter: inactive

Results for O=C(Oc1c(CN2CCOCC2)cc(Cl)c2cccnc12)c1ccccc1 ?
Platelet DG rel: inactive; Runt-SMMHC FRET: inactive; RanGTP-Impb inh: 15; Rce1 inhib: inactive; YIC FRET counter: inactive

How did COc1cc(-c2ccc3oc(-c4ccsc4)c(C#CC4(O)CCCCC4)c3c2)cc(OC)c1OC do in these assays?
Platelet DG rel: inactive; RanGTP-Impb inh: inactive; Rce1 inhib: inactive

Results for Nc1nc(CSc2nnnn2-c2ccc(Cl)cc2)nc(N2CCOCC2)n1 ?
Platelet DG rel: inactive; Runt-CBFb FRET: inactive; Runt-SMMHC FRET: inactive; RanGTP-Impb inh: 20; Rce1 inhib: inactive; YIC FRET counter: inactive

Screening data from PubChem BioAssay.
